Reference: ChEMBL document CHEMBL4311977, “Design and synthesis of parthenolide and 5-fluorouracil conjugates as potential anticancer agents against drug resistant hepatocellular carcinoma” (Eur J Med Chem, 2019)
Structures can show the parent of a compound that is named as a salt.

Experiments:
Bel-7402 = assay: Antiproliferative activity against human Bel7402 incubated for 72 hrs by MTT assay; format: functional, cell-based; settings: Bel-7402, 72 h
Summary of the method: (§1)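 Bel-7402 and its 5-FU-resistant subline were kept in RPMI-1640 with 10% FBS and 1% penicillin/streptomycin at 37 °C under 5% CO2. Cells were seeded at 5000 per well and left for 12 h, then exposed to a concentration series for 72 h. MTT stock (5 mg/mL) was added for 4 h and the product dissolved in DMSO. OD was read at 570 nm and IC50 obtained by curve fitting.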

Bel7402/5-FU [1] = assay: Antiproliferative activity against human Bel7402/5-FU incubated for 72 hrs by MTT assay; format: functional, cell-based; summary of the method: as §1
[2] = Oral bioavailability in canine at 100 mg/kg; format: ADME, organism-based, Canis lupus familiaris; settings: dog, in vivo
[3] = Oral bioavailability in mouse at 100 mg/kg; format: ADME, organism-based; settings: in vivo
Bel7402/5-FU [4] = assay: Induction of apoptosis in human Bel7402/5-FU assessed as viable cells at 5 uM incubated for 48 hrs by annexinV-FITC/propidium iodide staining based flow cytometry (reference value: 96.9 %)
Bel7402/5-FU [5] = assay: Induction of apoptosis in human Bel7402/5-FU assessed as early apoptotic cells at 5 uM incubated for 48 hrs by annexinV-FITC/propidium iodide staining based flow cytometry (reference value: 20.1 %)
Bel7402/5-FU [6] = assay: Induction of apoptosis in human Bel7402/5-FU assessed as late apoptotic cells at 5 uM incubated for 48 hrs by annexinV-FITC/propidium iodide staining based flow cytometry (reference value: 0.945 %)
Bel7402/5-FU [7] = assay: Induction of apoptosis in human Bel7402/5-FU assessed as necrotic cells at 5 uM incubated for 48 hrs by annexinV-FITC/propidium iodide staining based flow cytometry (reference value: 0.157 %)

SMILES | IC50 (Bel-7402) [µM] | IC50 (Bel7402/5-FU [1]) [µM] | other results
C=C1C(=O)O[C@H]2[C@H]1CC/C(COC(=O)Cn1cc(F)c(=O)n(Cc3ccccc3)c1=O)=C\CC[C@@]1(C)O[C@@H]21 | 3.98 | 4.27 | 
C=C1C(=O)O[C@H]2[C@H]1CC/C(COC(=O)CCC(=O)N1CCN(C(=O)Cn3cc(F)c(=O)[nH]c3=O)CC1)=C\CC[C@@]1(C)O[C@@H]21 | > 20 | > 20 | 
C=C1C(=O)O[C@H]2[C@H]1CC/C(COC(=O)Cn1cc(F)c(=O)n(Cc3ccccc3F)c1=O)=C\CC[C@@]1(C)O[C@@H]21 | 3.77 | 3.83 | 
C/C1=C\CC[C@@]2(C)O[C@H]2[C@H]2OC(=O)[C@@H](CN(C)C)[C@@H]2CC1 |  |  | bioavailability [2]: 70%; bioavailability [3]: 70%
C=C1C(=O)O[C@H]2[C@H]1CC/C(Cn1cc(Cn3cc(F)c(=O)n(Cc4ccccc4)c3=O)nn1)=C\CC[C@@]1(C)O[C@@H]21 | 9.16 | 8.84 | 
C=C1C(=O)O[C@H]2[C@H]1CC/C(COC(=O)Cn1cc(F)c(=O)n(Cc3c(F)cccc3F)c1=O)=C\CC[C@@]1(C)O[C@@H]21 | 4.5 | 4.98 | 
COc1cccc2c1C(=O)c1c(O)c3c(c(O)c1C2=O)C[C@@](O)(C(=O)CO)C[C@@H]3O[C@H]1C[C@H](N)[C@H](O)[C@H](C)O1 [DOXORUBICIN HYDROCHLORIDE] |  | 8.36 | 
C=C1C(=O)O[C@H]2[C@H]1CC/C(COC(=O)Cn1cc(F)c(=O)[nH]c1=O)=C\CC[C@@]1(C)O[C@@H]21 | > 20 | > 20 | 
C=C1C(=O)O[C@H]2[C@H]1CC/C(COC(=O)CCC(=O)NCCCCCCNC(=O)Cn1cc(F)c(=O)n(Cc3ccccc3)c1=O)=C\CC[C@@]1(C)O[C@@H]21 | 18.3 | 16.2 | 
C=C1C(=O)O[C@H]2[C@H]1CC/C(COC(=O)Cn1cc(F)c(=O)n(Cc3ccc(F)c(F)c3)c1=O)=C\CC[C@@]1(C)O[C@@H]21 | 2.7 | 4.48 | 
C=C1C(=O)O[C@H]2[C@H]1CC/C(COC(=O)Cn1cc(F)c(=O)n(CCC)c1=O)=C\CC[C@@]1(C)O[C@@H]21 | 8.58 | 9.11 | 
C=C1C(=O)O[C@@H]2C3O[C@]3(C)CC/C=C(\C)CC[C@@H]12 (stereo partly drawn) | 8.62 | 13 | viability at 5 µM (Bel7402/5-FU [4]): 94.3%; Activity (Bel7402/5-FU [5]): 1.75%; Activity (Bel7402/5-FU [6]): 2.52%; Activity (Bel7402/5-FU [7]): 1.29%
C=C1C(=O)O[C@H]2[C@H]1CC/C(COC(=O)Cn1cc(F)c(=O)n(Cc3ccc(Br)cc3)c1=O)=C\CC[C@@]1(C)O[C@@H]21 | 2.67 | 3.24 | 
C=C1C(=O)O[C@H]2[C@H]1CC/C(COC(=O)Cn1cc(F)c(=O)n(Cc3cc(F)ccc3F)c1=O)=C\CC[C@@]1(C)O[C@@H]21 | 3.06 | 4.61 | 
C=C1C(=O)O[C@H]2[C@H]1CC/C(COC(=O)Cn1cc(F)c(=O)n(Cc3ccc(F)cc3F)c1=O)=C\CC[C@@]1(C)O[C@@H]21 | 3.67 | 5.01 | 
C=C1C(=O)O[C@H]2[C@H]1CC/C(Cn1cc(Cn3cc(F)c(=O)n(Cc4ccc(F)cc4)c3=O)nn1)=C\CC[C@@]1(C)O[C@@H]21 | 4.91 | 4.86 | 
C=C1C(=O)O[C@H]2[C@H]1CC/C(COC(=O)Cn1cc(F)c(=O)n(Cc3cccc(F)c3)c1=O)=C\CC[C@@]1(C)O[C@@H]21 | 2.53 | 3.7 | 
O=c1[nH]cc(F)c(=O)[nH]1 [FLUOROURACIL] | 7.36 | > 400 | viability at 5 µM (Bel7402/5-FU [4]): 27.4%; Activity (Bel7402/5-FU [5]): 1.85%; Activity (Bel7402/5-FU [6]): 0.073%; Activity (Bel7402/5-FU [7]): 2.164%
C=C1C(=O)O[C@H]2[C@H]1CC/C(COC(=O)CCC(=O)N1CCN(C(=O)Cn3cc(F)c(=O)n(Cc4ccccc4)c3=O)CC1)=C\CC[C@@]1(C)O[C@@H]21 | > 20 | > 20 | 
C=C1C(=O)O[C@H]2[C@H]1CC/C(COC(=O)Cn1cc(F)c(=O)n(Cc3ccc(F)cc3)c1=O)=C\CC[C@@]1(C)O[C@@H]21 | 2.73 |  | 
C=C1C(=O)O[C@H]2[C@H]1CC/C(COC(=O)Cn1cc(F)c(=O)n(Cc3ccc(Cl)cc3)c1=O)=C\CC[C@@]1(C)O[C@@H]21 | 2.56 | 2.42 | 
C=C1C(=O)O[C@H]2[C@H]1CC/C(Cn1cc(Cn3cc(F)c(=O)[nH]c3=O)nn1)=C\CC[C@@]1(C)O[C@@H]21 | > 20 | > 20 | 
C=C1C(=O)O[C@H]2[C@H]1CC/C(COC(=O)CCC(=O)OCn1cc(F)c(=O)[nH]c1=O)=C\CC[C@@]1(C)O[C@@H]21 | > 20 | > 20 | 
C=C1C(=O)O[C@H]2[C@H]1CC/C(COC(=O)Cn1cc(F)c(=O)n(Cc3ccc([N+](=O)[O-])cc3)c1=O)=C\CC[C@@]1(C)O[C@@H]21 | 4.07 | 4.34 | 
C=C1C(=O)O[C@H]2[C@H]1CC/C(COC(=O)CCC(=O)NCCCCCCNC(=O)Cn1cc(F)c(=O)[nH]c1=O)=C\CC[C@@]1(C)O[C@@H]21 | > 20 | > 20 | 
C=C1C(=O)O[C@H]2[C@H]1CC/C(COC(=O)Cn1cc(F)c(=O)n(C)c1=O)=C\CC[C@@]1(C)O[C@@H]21 | 9.4 | 11.7 | 
